Results collected from several papers.
Compare with care: the assays were run in different laboratories.
Nectin-4: Nectin-4 (Homo sapiens, UniProt Q96NY8)
PIK3C2B: Phosphatidylinositol 4-phosphate 3-kinase C2 domain-containing subunit beta (PIK3C2B, Homo sapiens, UniProt O00750)
UCK1: UCK1 (Homo sapiens, UniProt Q9HA47)

CC(=O)N[C@H](C(=O)N[C@H](C(=O)N[C@@H](Cc1ccccc1)C(=O)N[C@H](C(=O)N[C@@H](CO)C(=O)N[C@@H](Cc1c[nH]c2ccccc12)C(=O)N[C@@H](CCC(=O)O)C(=O)N[C@@H](CCC(=O)O)C(=O)N[C@@H](Cc1ccc(O)cc1)C(=O)N[C@@H](CC(C)C)C(=O)N[C@@H](CC(=O)O)C(=O)N[C@@H](Cc1c[nH]c2ccccc12)C(=O)N[C@H](C(N)=O)C(C)C)[C@@H](C)O)C(C)C)[C@@H](C)O
Kd (Proprotein convertase subtilisin/kexin type 9 (PCSK9, Homo sapiens, UniProt Q8NBP7); binding, SPR): 0.667 µM

Nc1ncnc2c1ncn2[C@@H]1O[C@H](COP(=O)(O)O)[C@@H](O)[C@H]1O
Kd (Adenylosuccinate lyase (ADSL, Homo sapiens, UniProt P30566, R303C); binding, ITC): 130 µM

CCCC[C@@H]1NC(=O)[C@H](Cc2ccc(O)cc2)NC(=O)[C@@H]2CCCN2C(=O)[C@H](CC(=O)O)NC(=O)[C@H](C)NC(=O)[C@H](Cc2ccccc2)NC(=O)[C@@H]2CSCCC(=O)N3CN(CN(C3)C(=O)CCSC[C@@H](C(=O)N[C@@H](CNC(=O)CCc3cn(CCOCCOCCOCCOCCOCCOCCOCCOCCOCCOCCOCCOCCC(=O)NCCC(=O)N(C)CC(=O)N(C)CC(=O)N(C)CC(=O)N(C)CC(=O)N(C)CC(=O)N(C)CC(=O)N(C)CC(=O)N(C)CC(=O)N(C)CC(=O)N(C)CC(=O)NCCCC[C@@H]4NC(=O)[C@H](Cc5cccc6ccccc56)NC(=O)[C@@H]5CCCN5C(=O)[C@@H](NC(C)=O)CSCCC(=O)N5CN6CN(C5)C(=O)CCSC[C@H](NC4=O)C(=O)N[C@@H](CCSC)C(=O)N[C@@H](CCCCNC(=N)N)C(=O)N[C@@H](CC(=O)O)C(=O)N[C@@H](Cc4c[nH]c5ccccc45)C(=O)N[C@@H](CO)C(=O)N[C@@H]([C@@H](C)O)C(=O)N4CCC[C@H]4C(=O)N4C[C@H](O)C[C@H]4C(=O)N[C@@H](Cc4c[nH]c5ccccc45)C(=O)N[C@H](C(N)=O)CSCCC6=O)nn3)C(N)=O)NC1=O)C(=O)CCSC[C@H](NC(C)=O)C(=O)N[C@@H](CC(C)(C)C)C(=O)N1CCC[C@H]1C(=O)N[C@@H](CCC(=O)O)C(=O)N[C@H](C)C(=O)N1CCC[C@H]1C(=O)N[C@@H](Cc1ccc(O)cc1)C(=O)N2
Kd (Nectin-4; binding, SPR): 0.002 µM

CC(=O)N[C@H](C(=O)N1C[C@H](O)C[C@H]1C(=O)NCc1ccc(-c2scnc2C)cc1)C(C)(C)SCCCCCCNC(=O)C[C@@H]1N=C(c2ccc(Cl)cc2)c2c(sc(C)c2C)-n2c(C)nnc21
Kd (Bromodomain-containing protein 3, BD1 (BRD3, Homo sapiens, UniProt Q15059); binding, ITC): 0.035 µM

C=CC(=O)N1CCC(C(=O)NCC(=O)N2CCN(c3nc(-c4cnc(N)nc4C(F)F)nc(N4CCOCC4)n3)CC2)CC1
Kd (PIK3C2B; binding, competition with immobilised ligand): 0.081 µM

CCCC[C@@H]1NC(=O)[C@H](Cc2ccc(O)cc2)NC(=O)[C@@H]2CCCN2C(=O)[C@H](CC(=O)O)NC(=O)[C@H](C)NC(=O)[C@H](Cc2ccccc2)NC(=O)[C@@H]2CSCCC(=O)N3CN(CN(C3)C(=O)CCSC[C@@H](C(=O)N[C@@H](C)C(N)=O)NC1=O)C(=O)CCSC[C@H](NC(C)=O)C(=O)N[C@@H](CC(C)(C)C)C(=O)N1CCC[C@H]1C(=O)N[C@@H](CCC(=O)O)C(=O)N[C@H](CCCCNC(=O)CCc1cn(CC(=O)N[C@H]3CSCCC(=O)N4CN5CN(C4)C(=O)CCSC[C@H](NC(=O)[C@@H](CC(=O)O)NC(=O)[C@H](Cc4cccc6ccccc46)NC(=O)[C@@H]4CCCN4C3=O)C(=O)N[C@@H](CCSC)C(=O)N[C@@H](CCCCNC(=N)N)C(=O)N[C@@H](CC(=O)O)C(=O)N[C@@H](Cc3c[nH]c4ccccc34)C(=O)N[C@@H](CO)C(=O)N[C@@H]([C@@H](C)O)C(=O)N3CCC[C@H]3C(=O)N3C[C@H](O)C[C@H]3C(=O)N[C@@H](Cc3c[nH]c4ccccc34)C(=O)N[C@H](C(N)=O)CSCCC5=O)nn1)C(=O)N1CCC[C@H]1C(=O)N[C@@H](Cc1ccc(O)cc1)C(=O)N2
Kd (Nectin-4; binding, SPR): 0.001 µM

O=c1ccn([C@@H]2O[C@H](CO)[C@@H](O)[C@H]2O)c(=O)[nH]1
Kd (UCK1; binding, fluorescence): 0.0564 µM

CCCC[C@@H]1NC(=O)[C@H](Cc2ccc(O)cc2)NC(=O)[C@@H]2CCCN2C(=O)[C@H](CC(=O)O)NC(=O)[C@H](C)NC(=O)[C@H](Cc2ccccc2)NC(=O)[C@@H]2CSCCC(=O)N3CN(CN(C3)C(=O)CCSC[C@@H](C(=O)N[C@@H](CNC(=O)Cn3cc(CCC(=O)NCCC(=O)N(C)CC(=O)N(C)CC(=O)N(C)CC(=O)N(C)CC(=O)N(C)CC(=O)N(C)CC(=O)N(C)CC(=O)N(C)CC(=O)N(C)CC(=O)N(C)CC(=O)N[C@H]4CSCCC(=O)N5CN6CN(C5)C(=O)CCSC[C@H](NC(=O)[C@@H](CC(=O)O)NC(=O)[C@H](Cc5cccc7ccccc57)NC(=O)[C@@H]5CCCN5C4=O)C(=O)N[C@@H](CCSC)C(=O)N[C@@H](CCCCNC(=N)N)C(=O)N[C@@H](CC(=O)O)C(=O)N[C@@H](Cc4c[nH]c5ccccc45)C(=O)N[C@@H](CO)C(=O)N[C@@H]([C@@H](C)O)C(=O)N4CCC[C@H]4C(=O)N4C[C@H](O)C[C@H]4C(=O)N[C@@H](Cc4c[nH]c5ccccc45)C(=O)N[C@H](C(N)=O)CSCCC6=O)nn3)C(N)=O)NC1=O)C(=O)CCSC[C@H](NC(C)=O)C(=O)N[C@@H](CC(C)(C)C)C(=O)N1CCC[C@H]1C(=O)N[C@@H](CCC(=O)O)C(=O)N[C@H](C)C(=O)N1CCC[C@H]1C(=O)N[C@@H](Cc1ccc(O)cc1)C(=O)N2
Kd (Nectin-4; binding, SPR): 0.0026 µM

NC(=O)C1=CN([C@@H]2O[C@H](COP(=O)(O)OP(=O)(O)OC[C@H]3O[C@@H](n4cnc5c(N)ncnc54)[C@H](OP(=O)(O)O)[C@@H]3O)[C@@H](O)[C@H]2O)C=CC1
Kd (ZMO1885 (Zymomonas mobilis, UniProt Q5NLA1, D294W/Y343W); binding): 53 µM

Cc1cc(Nc2cc3ncccc3c(N[C@@H]3C[C@H]4CC[C@@H](C3)N4CCC#N)n2)n[nH]1
Kd (Mitogen-activated protein kinase kinase kinase 3 (MAP3K3, Homo sapiens, UniProt Q99759); binding, competition with immobilised ligand): 0.1 µM

Cc1nc(NC(=O)N2CCC[C@H]2C(N)=O)sc1-c1ccnc(C(C)(C)C(F)(F)F)c1
Kd (PIK3C2B; binding, competition with immobilised ligand): 0.315 µM

NC(=O)c1ncn([C@@H]2O[C@H](COP(=O)(O)O)[C@@H](O)[C@H]2O)c1N
Kd (Adenylosuccinate lyase (ADSL, Homo sapiens, UniProt P30566); binding, ITC): 34 µM

CCCN1CCN(c2ccc(-c3cncc(Cl)c3N3CCC4(CCNC4=O)CC3)cc2)CC1
Kd (Serine/threonine-protein kinase 16 (STK16, Homo sapiens, UniProt O75716); cell-free assay; lysate): 19.4 µM

Cc1cc2nc3c(=O)[nH]c(=O)nc-3n(C[C@H](O)[C@H](O)[C@H](O)COP(=O)(O)OP(=O)(O)OC[C@H]3O[C@@H](n4cnc5c(N)ncnc54)[C@H](O)[C@@H]3O)c2cc1C
Kd (Heterogeneous nuclear ribonucleoprotein U-like protein 1 (HNRNPUL1, Homo sapiens, UniProt Q9BUJ2); binding; lysate): 0.011 µM

[N-]=[N+]=N[C@@H]1[C@H](O)[C@@H](CO)O[C@H]1n1ccc(=O)[nH]c1=O
Kd (UCK1; binding, fluorescence): 0.181 µM

Cc1cnc(-c2ccc(-c3ccc(NC(=O)Nc4c(F)cc(F)cc4F)cc3F)c3c2C(=O)NC3)[nH]1
Kd (Aurora kinase B (AURKB, Homo sapiens, UniProt Q96GD4); binding, competition with immobilised ligand): 0.0031 µM

CCCCc1nc2cc(/C=C/C(=O)NO)ccc2n1CCN(CC)CC
Kd (Histone deacetylase 2 (HDAC2, Homo sapiens, UniProt Q92769); cell-free assay): 1.3 µM
